Results on four molecules are retold here after ChEMBL document CHEMBL4118256, “Second Generation of Mannich Base-Type Derivatives with in Vivo Activity against Trypanosoma cruzi” (J Med Chem, 2018).

In series [1] the test system is Trypanosoma cruzi. Description: Antitrypanosomal activity against Trypanosoma cruzi MHOM/Pe/2011/Arequipa DTU 5 trypamastigotes infected in Balb/c mouse assessed as reduction in splenomegaly at 100 mg/kg, po once daily for 5 consecutive days starting from day 75 post infection measured on day 127 post infection relative to control. Type of series: functional.
The nature of series [2]: Selectivity index, ratio of IC50 for African green monkey Vero cells to IC50 for Trypanosoma cruzi TINF/CH/1956/Tulahuen DTU 6 amastigotes infected in African green monkey Vero cells. It is filed as toxicity. Particulars: read-out: Ratio IC50. The method, boiled down:
(§1)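 SI is Vero IC50 divided by the IC50 for the stated parasite form. For Vero cytotoxicity, cells were seeded at 1.25×10^4 mL^-1 with compounds at 1000–1 µM, incubated 48 h, then given resazurin for a further 24 h (72 h total), with absorbance read at 570/600 nm. Triplicate, four determinations.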

Series [3] has as its system Mus musculus. Briefly: Hepatotoxicity in Balb/c mouse infected with Trypanosoma cruzi MHOM/Pe/2011/Arequipa DTU 5 trypamastigotes assessed as change in alkaline phosphatase level at […], po once daily for 5 consecutive days starting from day 75 post infection measured on day 127 post infection by biochemical analysis relative to control. Type of series: toxicity, organism-based. Particulars: in vivo. The gist of the method: (§2)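 Serum clinical chemistry in Arequipa-infected female BALB/c mice. Oral 20 mg·kg-1 per day for 5 days, started day 10 or day 75 pi. Samples taken at day 16 pi or day 81 pi, and on necropsy day. Markers: CK-MB and LDH (U/L), AST, ALT and alkaline phosphatase (U/L), total bilirubin. Results scored relative to infected untreated controls; uninfected reference n = 15.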

Series [4] relates to Trypanosoma cruzi. Description: Antitrypanosomal activity against Trypanosoma cruzi MHOM/Pe/2011/Arequipa DTU 5 epimastigotes assessed as effect on parasite glycolytic pathway by measuring reduction in pyruvate excretion at IC25 after 72 hrs by 1H NMR method. It is filed as functional, organism-based. The gist of the method: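 Arequipa epimastigotes exposed at IC25 for 72 h alongside an untreated control. Excreted catabolites were analysed by 1H NMR, and each peak is reported as % variation versus the control. Three separate determinations.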

The test system of series [5] is Mus musculus. Description: Hepatotoxicity in Balb/c mouse infected with Trypanosoma cruzi MHOM/Pe/2011/Arequipa DTU 5 trypamastigotes assessed as change in total bilirubin level at […], po once daily for 5 consecutive days starting from day 75 post infection measured on day 127 post infection by biochemical analysis relative to control. Type of series: toxicity, organism-based. Particulars: in vivo.

The next series deals with T1, Superoxide dismutase (Trypanosoma cruzi (strain CL Brener), UniProt Q4DCQ3).
T1 sequence (Q4DCQ3 whole entry): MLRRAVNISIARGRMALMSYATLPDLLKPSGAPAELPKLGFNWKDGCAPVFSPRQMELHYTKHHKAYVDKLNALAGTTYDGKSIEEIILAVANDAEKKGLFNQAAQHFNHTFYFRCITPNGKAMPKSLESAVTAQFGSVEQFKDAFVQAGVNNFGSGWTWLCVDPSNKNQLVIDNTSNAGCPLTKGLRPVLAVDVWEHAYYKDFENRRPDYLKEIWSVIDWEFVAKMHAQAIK
Description: Inhibition of Trypanosoma cruzi MHOM/Pe/2011/Arequipa DTU 5 epimastigotes Fe-SOD by UV-Visible spectrophotometric method. The gist of the method:
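SOD activity of parasite Fe-SOD and human CuZn-SOD was measured spectrophotometrically by the Beyer and Fridovich method, with compounds at 1–100 µM. Values are averages of three rate determinations; IC50 was obtained by linear regression and differences were tested by Newman-Keuls.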

For series [6], the system named is Trypanosoma cruzi. Description: Induction of mitochondrial membrane potential disruption in Trypanosoma cruzi MHOM/Pe/2011/Arequipa DTU 5 epimastigotes assessed as inhibition of DNA replication and RNA synthesis at IC25 after 72 hrs by acridine orange staining based flow cytometry relative to control. Type of series: functional. The method, boiled down:
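Arequipa epimastigotes were exposed for 72 h at IC25. DNA/RNA content was measured as acridine orange fluorescence by flow cytometry and compared with untreated control.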
For orientation: Flow cytometry measures light scatter and fluorescence of single cells or particles in a stream.

Series [7] deals with Mus musculus. Briefly: Hepatotoxicity in Balb/c mouse infected with Trypanosoma cruzi MHOM/Pe/2011/Arequipa DTU 5 trypamastigotes assessed as change in alkaline phosphatase level at 100 mg/kg, po once daily for 5 consecutive days starting from day 10 post infection measured on day 127 post infection by biochemical analysis relative to control. It is filed as toxicity, organism-based. Particulars: in vivo.

For the next series, the system named is Vero. Briefly: Cytotoxicity against African green monkey Vero cells assessed as reduction in cell viability after 72 hrs by resazurin dye based assay. Particulars: Chlorocebus sabaeus. The gist of the method:
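Vero monkey kidney cells grown at 37 °C, 5 % CO2, in RPMI with 10 % heat-inactivated FBS. Seeded at 1.25 × 10^4 mL-1 with compound at 1000 to 1 µM (DMSO 0.01 % v/v). After 48 h, resazurin added for a further 24 h, then SDS. Absorbance read at 570/600 nm. IC50 from triplicates in four separate determinations.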
(In general: Alamar Blue is a resazurin reagent that responds to reducing activity.)

The test system of series [8] is Trypanosoma cruzi. Description: Trypanocidal activity against Trypanosoma cruzi IRHOD/CO/2008/SN3 DTU 1 trypamastigotes derived from infected Balb/c albino mouse after 24 hrs by resazurin dye based assay. Particulars: IRHOD/CO/2008/SN3 DTU 1, 24 h. It is filed as functional, organism-based. The method, boiled down: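 Bloodstream trypomastigotes taken from mice at peak parasitaemia were seeded at 2×10^6 mL^-1 in RPMI with 10% FBS. Compounds were added at 50–0.2 µM and incubated 24 h at 37 °C, 5% CO2, then with resazurin for 4 h. SDS was added and absorbance read at 570/600 nm. IC50 was fitted; triplicate, four separate determinations.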

The test system of series [9] is Mus musculus. Briefly: Hepatotoxicity in Balb/c mouse infected with Trypanosoma cruzi MHOM/Pe/2011/Arequipa DTU 5 trypamastigotes assessed as change in total bilirubin level at […], po once daily for 5 consecutive days starting from day 10 post infection measured on day 127 post infection by biochemical analysis relative to control. Type of series: toxicity, organism-based. Particulars: in vivo. The gist of the method: as §2

In series [10] the test system is Trypanosoma cruzi. Briefly: Trypanocidal activity against Trypanosoma cruzi TINF/CH/1956/Tulahuen DTU 6 amastigotes infected in African green monkey Vero cells after 72 hrs by Giemsa-staining based microscopic assay. It is filed as functional, organism-based. Particulars: TINF/CH/1956/Tulahuen DTU 6, Vero. The gist of the method: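 Vero cells were seeded at 1×10^4/well on coverslips. After 24 h they were infected with culture-derived trypomastigotes (MOI 1:10, 24 h), then washed. Compounds were added at 100–0.2 µM (DMSO 0.01% v/v) for 72 h at 37 °C, 5% CO2. Slides were methanol-fixed and Giemsa-stained; amastigotes and infected cells were counted over 500 host cells. IC50 was derived by curve fitting; triplicate wells, four separate determinations.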

In series [11] the test system is Mus musculus. Briefly: Toxicity in Balb/c mouse assessed as reduction in body mass at […], po once daily for 5 consecutive days starting from day 75 post infection relative to control. Type of series: organism-based. Details: scale not given: the % may be the effect or the level left. Particulars: in vivo. The method, boiled down:
(§3)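 Infected female BALB/c mice, six per group, received oral doses of 20 mg·kg^-1/day for 5 consecutive days (total 100 mg·kg^-1) in 5% DMSO/0.5% HPMC vehicle, from day 10 or day 75 pi. Body mass and deaths were monitored during and after treatment.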

The subject of series [12] is Mus musculus. Description: Toxicity in Balb/c mouse assessed as reduction in body mass at […], po once daily for 5 consecutive days starting from day 10 post infection relative to control. It is filed as organism-based. Details: scale not given: the % may be the effect or the level left. Particulars: in vivo. The method, boiled down:
as §3

The nature of series [13]: Selectivity index, ratio of IC50 for African green monkey Vero cells to IC50 for Trypanosoma cruzi MHOM/Pe/2011/Arequipa DTU 5 trypamastigotes derived from infected Balb/c albino mouse. Particulars: read-out: Ratio IC50. Type of series: toxicity. The method, boiled down:
as §1

Calls of active or inactive are those of the source. No cut-off for these calls is given here.

`COc1ccc(C(=O)CCN2CCN(c3ccc([N+](=O)[O-])cc3)CC2)cc1`: in the series on Trypanosoma cruzi [1], the result was Active. In addition, the selectivity ratio in series [2] is 17.5; in series [13], 50.4. In addition, the Activity was less than 10% in the series on Mus musculus [3]; less than 10% with Mus musculus [5]; less than 10% in the series on Mus musculus [7]; less than 10% in the series on Mus musculus [9]; greater than 10% in the series with Mus musculus [11]; greater than 10% in the series with Mus musculus [12]. In addition, in the series with Trypanosoma cruzi [4], the result was inactive. Besides, the half-maximal inhibitory concentration (IC50) (as a rule, the concentration needed to halve the response being measured) against Superoxide dismutase amounted to 5 µM; with Vero, 587 µM; in the series on Trypanosoma cruzi [8], 3.1 µM; in the series with Trypanosoma cruzi [10] it was 33.6 µM. The “inhibition (INH)” value in the series on Trypanosoma cruzi [6] was determined as 72.9%.
With `COc1ccc(C(=O)CCN2CCN(c3ccc(F)cc3)CC2)cc1`, the outcome with Trypanosoma cruzi [1] and with Trypanosoma cruzi [4] was Active. Also, the selectivity ratio in series [2] was found to be 34.6; in series [13], 49.1. Moreover, the Activity with Mus musculus [3] was less than 10%; in the series on Mus musculus [5] it was less than 10%; with Mus musculus [7], less than 10%; in the series on Mus musculus [9], less than 10%; in the series with Mus musculus [11] it was greater than 10%; with Mus musculus [12], greater than 10%. In addition, the IC50 was found to be 7.8 µM at Superoxide dismutase, 55 µM in the series on Vero, 1.4 µM with Trypanosoma cruzi [8] and 1.6 µM in the series with Trypanosoma cruzi [10]. Moreover, the “inhibition (INH)” value in the series with Trypanosoma cruzi [6] was determined as 24.6%.
Consider `COc1ccc(C(=O)CCN2CCN(c3ccc(Cl)cc3)CC2)cc1`, for which the Activity is listed as 68% in the series with Trypanosoma cruzi [1]; less than 10% with Mus musculus [3]; less than 10% in the series on Mus musculus [5]; less than 10% in the series on Mus musculus [7]; less than 10% in the series with Mus musculus [9]; greater than 10% in the series on Mus musculus [11]. Moreover, the Activity with Mus musculus [12] was greater than 10%. Further, the figures for the selectivity ratio in series [2] and in series [13] were 78.7 and 89.6, respectively. In addition, in the series with Trypanosoma cruzi [4], the result was inactive. Further, the IC50 is 6.5 µM at Superoxide dismutase, 300 µM in the series on Vero, 3.9 µM with Trypanosoma cruzi [8] and 3.8 µM with Trypanosoma cruzi [10]. For the same molecule, in the series with Trypanosoma cruzi [6], the “inhibition (INH)” value is on record as 18%.
On to `O=C(Cn1ccnc1[N+](=O)[O-])NCc1ccccc1` [BENZNIDAZOLE], for which the “inhibition (INH)” value in the series with Trypanosoma cruzi [6] is listed as 22.4%. The IC50 with Vero stood at 23.2 µM; with Trypanosoma cruzi [10] it was 10 µM.
